These results are taken from ChEMBL document CHEMBL4364301 (Eur J Med Chem, 2019).

What all share (assay type): functional
The test system of experiment [1] is LNCaP. Nature of the experiment: Antiproliferative activity against human LNCAP cells assessed as reduction in cell growth incubated for 96 hrs by propidium iodide based 2D monolayer assay. The method, boiled down: (§1)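 After 24 h recovery, compound in medium or medium alone (control wells) was added at 10 half-log concentrations from 0.0032 to 100 µM, in triplicate, with at most 0.3% DMSO. After 96 h, wells were PBS-washed, stained with 7 µg/ml PI and 0.1% Triton X-100, and fluorescence read at 530/620 nm. IC50 came from a 4-parameter fit, geometric mean.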

In experiment [2] the test system is VCaP. Nature of the experiment: Antiproliferative activity against human VCaP cells assessed as reduction in cell growth incubated for 96 hrs by propidium iodide based 2D monolayer assay. The method, boiled down:
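VCaP cells in RPMI 1640 with 10% FCS at 37 °C, 5% CO2, seeded 4,000–20,000 cells/well and left 24 h before dosing. Compounds from DMSO stocks were diluted in half-log steps in medium, 10 concentrations 0.0032–100 μM, triplicate wells, max 0.3% DMSO. After 96 h, cells were washed, stained with 7 μg/ml propidium iodide plus 0.1% Triton X-100 for 1–2 h at room temperature, and fluorescence read at ex 530/em 620 nm.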

The subject of experiment [3] is CWR22R. Nature of the experiment: Antiproliferative activity against human 22Rv1 cells assessed as reduction in cell growth incubated for 96 hrs by propidium iodide based 2D monolayer assay. The conditions noted are these: 22Rv1, 96 h. The method, boiled down:
as §1

For experiment [4], the system named is DU-145. As to the kind of experiment: Antiproliferative activity against human DU145 cells assessed as reduction in cell growth incubated for 96 hrs by propidium iodide based 2D monolayer assay. The conditions noted are these: DU-145, 96 h. In short, it runs like this:
as §1

pIC50: −log10 of the molar value.

As to `CC1(C)C(=O)N(c2cccc(S(F)(F)(F)(F)F)c2)C(=S)N1c1ccc(C(F)(F)F)cc1`, the pIC50 in experiment [1] was 5.28; in experiment [2], 4.27; in experiment [3], 4.65; in experiment [4] it was 4.40.
Regarding `CC1(C)C(=O)N(c2ccc([N+](=O)[O-])c(C(F)(F)F)c2)C(=S)N1c1cccc(S(F)(F)(F)(F)F)c1`, the pIC50 in experiment [1], in experiment [2], in experiment [3] and in experiment [4] was 4.00 in each case.
`CC1(C)C(=O)N(c2ccc([N+](=O)[O-])c(C(F)(F)F)c2)C(=S)N1c1ccc(S(F)(F)(F)(F)F)cc1`: the negative-log IC50 (pIC50) is 4.89 in experiment [1], 4.00 in experiment [2], 4.00 in experiment [3] and 4.00 in experiment [4].
On to `CC1(C)C(=O)N(c2ccc([N+](=O)[O-])cc2C(F)(F)F)C(=S)N1c1ccc(S(F)(F)(F)(F)F)cc1`, for which the pIC50 in experiment [1], in experiment [2], in experiment [3] and in experiment [4] was 4.00 each time.
`CC1(C)C(=O)N(c2ccc(C#N)c(C(F)(F)F)c2)C(=S)N1c1cccc(S(F)(F)(F)(F)F)c1`: the pIC50 was 5.16 in experiment [1], 4.00 in experiment [2], 4.00 in experiment [3] and 4.00 in experiment [4].
As to `CNC(=O)c1ccc(N2C(=S)N(c3cccc(S(F)(F)(F)(F)F)c3)C(=O)C2(C)C)cc1F`, the pIC50 in experiment [1] is 4.60; in experiment [2] it was 4.25; in experiment [3], 4.43; in experiment [4], 4.29.
For `CC(O)(CSc1cc(C(F)(F)F)cc(C(F)(F)F)c1)C(=O)Nc1cccc(S(F)(F)(F)(F)F)c1` (centres undefined), in that order: 5.32, 5.40, 5.36 and 5.03.
For `CC1(C)C(=O)N(c2ccc(S(F)(F)(F)(F)F)cc2)C(=S)N1c1cccc(C(F)(F)F)c1`, in that order: 5.06, 4.00, 4.22 and 4.00.
`CC1(C)C(=O)N(c2ccc(S(F)(F)(F)(F)F)cc2)C(=S)N1c1ccc(C(F)(F)F)cc1`: the pIC50 in experiment [1] was 4.32; in experiment [2] it was 4.00; in experiment [3], 4.00; in experiment [4], 4.00.
Turning to `CNC(=O)c1ccc(N2C(=S)N(c3ccc(S(F)(F)(F)(F)F)cc3)C(=O)C2(C)C)cc1F`, the pIC50 in experiment [1] is 4.64; in experiment [2], 4.50; in experiment [3] it was 4.49; in experiment [4], 4.38.
In the same order, the values of `CC1(C)C(=O)N(c2ccc([N+](=O)[O-])cc2C(F)(F)F)C(=S)N1c1cccc(S(F)(F)(F)(F)F)c1` are 5.28, 4.00, 4.36 and 4.00.
For `CC(O)(CSc1cccc(C(F)(F)F)c1)C(=O)Nc1cccc(S(F)(F)(F)(F)F)c1` (racemic), in that order: 4.90, 4.69, 4.89 and 4.72.
In the same order, the values of `CC(O)(CSc1ccc(S(F)(F)(F)(F)F)cc1)C(=O)Nc1cccc(S(F)(F)(F)(F)F)c1` (racemic) are 4.90, 4.62, 4.88 and 4.61.
Turning to `CC(O)(CSc1ccccc1C(F)(F)F)C(=O)Nc1ccc(S(F)(F)(F)(F)F)cc1` (racemic), the pIC50 in experiment [1] is 4.91; in experiment [2], 4.68; in experiment [3] it was 4.88; in experiment [4] it was 4.80.
In the same order, the values of `CC(O)(CSc1ccc(S(F)(F)(F)(F)F)cc1)C(=O)Nc1ccc([N+](=O)[O-])c(C(F)(F)F)c1` (racemic) are 5.06, 5.00, 5.04 and 4.86.
For `CC(O)(CSc1cccc(S(F)(F)(F)(F)F)c1)C(=O)Nc1ccc(C#N)cc1C(F)(F)F` (racemic), in that order: 4.75, 4.51, 4.67 and 4.43.
Regarding `CC(O)(CSc1ccc(C(F)(F)F)cc1)C(=O)Nc1ccc(S(F)(F)(F)(F)F)cc1` (racemic), the pIC50 was 4.77 in experiment [1], 4.61 in experiment [2], 4.83 in experiment [3] and 4.54 in experiment [4].
For `CC(O)(CSc1ccccc1OC(F)(F)F)C(=O)Nc1ccc(S(F)(F)(F)(F)F)cc1` (racemic), in that order: 4.97, 5.00, 4.82 and 4.54.
In the same order, the values of `CC(O)(CSc1cccc(C(F)(F)F)c1)C(=O)Nc1ccc(S(F)(F)(F)(F)F)cc1` (racemic) are 4.74, 4.73, 4.63 and 4.58.
For `CC(O)(CSc1cccc(S(F)(F)(F)(F)F)c1)C(=O)Nc1ccc([N+](=O)[O-])c(C(F)(F)F)c1` (racemic), in that order: 5.07, 5.01, 5.06 and 4.86.
Consider `CC(O)(CSc1ccc(F)cc1)C(=O)Nc1ccc(S(F)(F)(F)(F)F)cc1` (racemic), for which the pIC50 in experiment [1] is 4.90; in experiment [2], 4.64; in experiment [3], 4.87; in experiment [4] it was 4.60.
With `CC(O)(CSc1ccc(C(F)(F)F)cc1)C(=O)Nc1cccc(S(F)(F)(F)(F)F)c1` (racemic), the negative-log IC50 (pIC50) is 4.76 in experiment [1], 4.56 in experiment [2], 4.57 in experiment [3] and 4.57 in experiment [4].
For the compound `CC(O)(CSc1ccc(C(F)(F)F)cn1)C(=O)Nc1ccc(S(F)(F)(F)(F)F)cc1` (racemic), the pIC50 was 4.91 in experiment [1], 4.72 in experiment [2], 4.70 in experiment [3] and 4.51 in experiment [4].
In the same order, the values of `CC(O)(CSc1ccc(S(F)(F)(F)(F)F)cc1)C(=O)Nc1ccc([N+](=O)[O-])cc1C(F)(F)F` (racemic) are 4.99, 4.58, 4.88 and 4.84.
In the same order, the values of `CC(O)(CSc1ccc(S(F)(F)(F)(F)F)cc1)C(=O)Nc1ccc(C#N)cc1C(F)(F)F` (racemic) are 4.82, 4.69, 4.88 and 4.75.
In the same order, the values of `CC(O)(CSc1cccc(OC(F)(F)F)c1)C(=O)Nc1ccc(S(F)(F)(F)(F)F)cc1` (racemic) are 4.89, 4.86, 4.85 and 4.62.
For `CC(O)(CSc1cccc(S(F)(F)(F)(F)F)c1)C(=O)Nc1ccc([N+](=O)[O-])cc1C(F)(F)F` (racemic), the pIC50 in experiment [1] was 4.90; in experiment [2], 4.54; in experiment [3] it was 4.76; in experiment [4] it was 4.72.
In the same order, the values of `CC(O)(CSc1cccc(S(F)(F)(F)(F)F)c1)C(=O)Nc1ccc(C#N)c(C(F)(F)F)c1` (racemic) are 4.84, 4.50, 4.69 and 4.49.
In the same order, the values of `CC(O)(CSc1ccc(OC(F)(F)F)cc1)C(=O)Nc1ccc(S(F)(F)(F)(F)F)cc1` (racemic) are 4.79, 4.80, 4.83 and 4.90.
Take `CC(O)(CSc1cccc(S(F)(F)(F)(F)F)c1)C(=O)Nc1ccc(S(F)(F)(F)(F)F)cc1` (racemic): the pIC50 in experiment [1] was 4.60; in experiment [2], 4.55; in experiment [3], 4.75; in experiment [4], 4.76.
Turning to `CC(O)(CSc1ccc(S(F)(F)(F)(F)F)cc1)C(=O)Nc1ccc(S(F)(F)(F)(F)F)cc1` (racemic), the pIC50 in experiment [1] is 4.74; in experiment [2], 4.55; in experiment [3], 4.61; in experiment [4] it was 4.65.
As to `CC(O)(CSc1cc(C(F)(F)F)cc(C(F)(F)F)c1)C(=O)Nc1ccc(S(F)(F)(F)(F)F)cc1` (racemic), the pIC50 in experiment [1] is 4.75; in experiment [2], 4.71; in experiment [3], 4.80; in experiment [4] it was 4.53.
In the same order, the values of `CC(O)(CSc1ccccc1C(F)(F)F)C(=O)Nc1cccc(S(F)(F)(F)(F)F)c1` (racemic) are 4.91, 4.68, 4.88 and 4.80.
For `CC(O)(CSc1cccc(S(F)(F)(F)(F)F)c1)C(=O)Nc1cccc(S(F)(F)(F)(F)F)c1` (racemic), the pIC50 is 4.89 in experiment [1], 4.54 in experiment [2], 4.76 in experiment [3] and 4.52 in experiment [4].
For `CC(O)(CSc1ccc(S(F)(F)(F)(F)F)cc1)C(=O)Nc1ccc(C#N)c(C(F)(F)F)c1` (racemic), in that order: 4.77, 4.52, 4.74 and 4.55.
For `CC(O)(CSc1ccc(F)cc1)C(=O)Nc1cccc(S(F)(F)(F)(F)F)c1` (racemic), in that order: 4.57, 4.66, 4.52 and 4.41.

Broadly, the pIC50 is −log10 of the IC50, conventionally taken in molar units.
